Screens: PubChem, several laboratories
DAGLB inhibitor – diacylglycerol lipase beta (human) inhibition; Q8NCG7; actives 0.059% (n = 340,000); inhibition, % at 5.17 µM; HEK293T DAGLB membrane lysate, EnzChek fluorogenic substrate; in the data active = inhibition above about 34%;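 also: 0% = enzyme with vehicle and 100% = wells lacking enzyme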
Target sequence (Q8NCG7 whole entry, looked up): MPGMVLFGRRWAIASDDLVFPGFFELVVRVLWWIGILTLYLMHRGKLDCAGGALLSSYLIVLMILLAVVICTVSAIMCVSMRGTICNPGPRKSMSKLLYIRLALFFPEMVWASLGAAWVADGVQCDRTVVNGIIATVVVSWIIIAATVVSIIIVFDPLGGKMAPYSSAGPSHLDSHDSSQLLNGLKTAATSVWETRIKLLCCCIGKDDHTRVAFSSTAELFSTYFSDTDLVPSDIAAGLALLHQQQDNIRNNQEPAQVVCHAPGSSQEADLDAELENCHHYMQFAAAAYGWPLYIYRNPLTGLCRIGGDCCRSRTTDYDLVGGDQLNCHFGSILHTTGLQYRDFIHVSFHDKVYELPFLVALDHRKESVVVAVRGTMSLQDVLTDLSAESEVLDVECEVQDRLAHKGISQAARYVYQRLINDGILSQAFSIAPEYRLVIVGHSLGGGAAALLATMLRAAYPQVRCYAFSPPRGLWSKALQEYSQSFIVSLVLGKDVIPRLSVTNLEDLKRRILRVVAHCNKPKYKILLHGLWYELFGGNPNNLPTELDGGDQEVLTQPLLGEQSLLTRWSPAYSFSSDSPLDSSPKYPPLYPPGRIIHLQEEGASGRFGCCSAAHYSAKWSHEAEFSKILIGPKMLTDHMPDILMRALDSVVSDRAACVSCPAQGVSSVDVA
GPR7 antag – blocks human GPR7 receptor signaling. AID 1861. inhibition, % at 4.4 µM. P48145. actives 1.1% (n = 290,000). GPR7-expressing cells, fluorescence antagonist assay; in the data active = inhibition above about 16%, passing the limit was not always enough;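 also: cells stimulated with the agonist NPW; 0% = agonist with vehicle and 100% = vehicle without agonist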
TAAR1 ag – agonists of human TAAR1; CHO RD-HGA16 TAAR1, Fluo-8 calcium fluorescence; vehicle wells 0%, saturating PEA agonist 100%; activation, % at 3 µM; actives 0.99% (n = 360,000);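 active = activation above the mean activation of all test compounds in the run plus 3 SD, cut at about 38% in these data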
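test system = CHO RD-HGA16 cells carrying human TAAR1 plus Gα16 | schedule = 17-24 h seeding, 75 min 37 °C dye, 30 min RT | compound dosing = 3 µM single concentration | control set = DMSO and PEA EC100 | replicates = n 1 | signal = Fluo-8 fluorescence, 5 s baseline then 140 s kinetic read | measure = percent activation vs PEA EC100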
TAAR1 antag – antagonists of human TAAR1 | Q96RJ0 | CHO RD-HGA16 TAAR1, Fluo-8 calcium fluorescence, antagonist | inhibition, % at 3 µM | actives 1.5% (n = 360,000) | AID 624466;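 active = inhibition above a per-plate cutoff, the mean inhibition of test compounds on that plate plus 3 SD, cut at about 49% in these data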;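 also: 0% = DMSO plus EC80 beta-PEA response and 100% = DMSO alone without agonist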
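Material: RD-HGA16 CHO cells with stable hTAAR1 and Gα16; Dosing: single nominal final test compound concentration of 3 µM; Schedule: seeding 17-24 h prior, 75-min 37 °C, 30-min RT dye loading; Detection: kinetic Fluo-8 calcium fluorescence measurement; Measure: % inhibition from peak post-agonist over basal fluorescence ratio; Benchmarks: vehicle and agonist controls.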
MPTP inh – inhibitors of mitochondrial permeability transition pore; inhibition, % at 10 µM; isolated mouse mitochondria, Ca2+ swelling absorbance, 30 min; actives 1.4% (n = 360,000);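 active = inhibition of 50% or more, scaled per plate between neutral and stimulator controls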;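 also: 0% = DMSO wells given calcium and 100% = 1 mM EGTA wells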
GPR7 antag conf – human GPR7 antagonism, confirmation assay; shares compounds with GPR7 antag; GPR7-expressing cells, calcium fluorescence antagonist mode; inhibition, % at 4.4 µM; actives 52% (n = 2,400); AID 1952; in the data active = inhibition above about 24%;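 also: stimulated with the GPR7 agonist NPW; 0% = agonist plus vehicle and 100% = vehicle alone without agonist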
MCHR1 antagonist – counter-screen for GPR7 antagonists: antagonists of human MCHR1 | shares compounds with GPR7 antag | MCHR1-expressing cells, fluorescence antagonist assay | AID 2148 | actives 62% (n = 2,400) | inhibition, % at 4.4 µM; in the data active = inhibition above about 22%;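 also: 0% = vehicle with agonist and 100% = vehicle without agonist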
Starred values were filed as active, the others as inactive; . = not tested or not shown. Only some compounds are listed: those with a hit (about 4% of all), similar ones and a draw of the others.

SMILES	DAGLB inhibitor	GPR7 antag	TAAR1 ag	TAAR1 antag	MPTP inh	GPR7 antag conf	MCHR1 antagonist
O=c1cc(CN(Cc2ccccc2)Cc2ccccc2)c2ccccc2o1	.	.	2	3	0	.	.
CC1CCN(C(=O)c2cc(S(=O)(=O)N3CCCCC3)c[nH]2)CC1	-1	27*	8	-22	-2	6	5
Cc1ccc(-c2cc(C(=O)N/N=C/c3c[nH]c4ccccc34)[nH]n2)cc1	-1	34*	5	36	1	18	35*
Cc1ccc(S(=O)(=O)N2CCOCC2)cc1NC(=O)CN1CCC(Cc2ccccc2)CC1	-2	37*	4	-1	32	25*	38*
CC1c2[nH]c3ccccc3c2CCN1S(C)(=O)=O (centres undefined)	0	26*	4	-8	-3	4	6
O=C(CN1C(=O)c2ccccc2C1=O)Nc1ccccc1F	-1	21*	9	3	-2	-10	38*
COc1cc(C(=O)NCC(c2ccc(F)cc2)N2CCOCC2)ccc1OCc1ccccc1Cl (centres undefined)	1	.	6	16	0	.	.
Cc1nn2c(NCCCN(C)C)c3c(nc2c1-c1ccccc1)CCCC3	1	30*	2	-9	-2	18	23*
CCOc1ccccc1NC(=O)c1cc(S(=O)(=O)NCc2ccco2)ccc1F	-17	24*	1	2	1	-11	8
Cn1c(Oc2ccccc2NCc2cccc(Br)c2)cc(=O)n(C)c1=O	0	31*	6	5	-3	22	33*
COc1ccc(-c2csc(N=C(N)N)n2)cc1	-2	-3	3	-21	43	.	.
COc1ccc(-n2c(=O)[nH]c3cc(C(=O)NCCc4ccc(Cl)cc4)ccc3c2=O)cc1OC	-4	36*	6	45	2	36*	60*
O=C(Nc1ccccc1N1CCN(c2ccccc2)CC1)c1ccccc1	-16	22*	0	24	1	22	45*
Cc1ccc(S(=O)(=O)N2CCCCC2)cc1C(=O)N(C)CCOc1ccccc1	-2	23*	1	-21	1	20	22*
Cc1cc(Oc2cccnc2)ccc1NC(=O)Cc1cn(C)c2ccccc12	.	.	2	1	.	.	.
CCN(CC)S(=O)(=O)c1ccc2c3c(cccc13)C(=O)N2	2	0	0	-22	1	.	.
N=c1c(C(=O)NC2CCCCC2)cc2c(=O)n3ccccc3nc2n1CC1CCCO1 (centres undefined)	1	21*	-4	-13	-1	27*	19
O=c1c(/C=N/O)coc2ccc3ccccc3c12	2	27*	11	-13	0	2	14
CC(C)NC(=O)C1(C)CN(S(C)(=O)=O)CC(=O)N1CCc1ccccc1 (centres undefined)	.	.	11	-9	1	.	.
CCOC(=O)c1sc(NC(=O)CC(C)c2ccccc2)nc1C (centres undefined)	-10	34*	0	-6	0	37*	28*
COC(=O)c1ccc2nc(-c3ccco3)c(Cc3ccc(OC)cc3C)n2c1	.	.	0	-17	-2	.	.
COc1ccc2nc3n(c(=O)c2c1)-c1ncccc1C(=O)NC3C (centres undefined)	2	.	1	-22	0	.	.
CCc1c(-c2cccc(Br)c2)ncn1CCc1ccccc1OC	.	.	28	29	.	.	.
O=C(Cc1ccc(Cl)cc1)Nc1ccccc1N1CCN(C(=O)c2ccccc2)CC1	1	28*	18	42	1	36*	51*
CCOC(=O)N1CCN(Cc2cn[nH]c2-c2ccc(-c3ccccc3)cc2)CC1	1	25*	3	-12	1	-9	-5
SMILES	DAGLB inhibitor	GPR7 antag	TAAR1 ag	TAAR1 antag	MPTP inh	GPR7 antag conf	MCHR1 antagonist
CC#Cc1cc2c(cc1O)CCC1C2CCC2(C)C(O)CCC12 (centres undefined)	2	.	4	25	-1	.	.
O=S(=O)(c1ccccc1)N1CCC(O)(CSc2ccccc2)CC1	-2	7	21	-8	-2	.	.
CCNC(=O)C1(C)CCN(C(=O)c2c(-c3ccccc3)noc2C)C1 (centres undefined)	.	.	2	-7	0	.	.
Cn1c(=O)oc2ccc(S(=O)(=O)Nc3ccc(Cl)cc3[N+](=O)[O-])cc21	.	.	8	-10	.	.	.
CC1CCN(CCOCCOc2ccc(Br)cc2Cl)CC1	-2	29*	3	-8	-1	32*	37*
COc1cc2ncnc(NCc3ccccc3)c2cc1OC	1	-9	-1	5	-2	.	.
COc1cc(/C=N/NC(=O)c2cccnc2)ccc1OS(=O)(=O)c1ccc(C)cc1	-1	-2	12	30	0	.	.
NS(=O)(=O)c1ccc(CCNC(=O)COC(=O)CC(c2ccccc2)c2ccccc2)cc1	.	52*	10	7	0	2	69*
C/C(=N\NC(=O)c1ccc2c(c1)OCO2)c1ccc(NC(=O)CCCC(=O)O)cc1	-2	22*	0	-7	-1	4	8
CCN(CC)c1ccc(C(=O)NNC(=O)CCNC(=O)c2ccccc2)cc1	0	.	6	2	-2	.	.
CCCCCCCN1C(Nc2ccccc2)=NC[C@@H]1CC(C)C	1	44*	36	4	3	40*	34*
CCOC(=O)[C@]12CCCC=C1N(Cc1cccc3ccccc13)C(=O)[C@H](CC(=O)NCc1ccc(OC)c(OC)c1)C2	.	.	0	31	-1	.	.
CC(O)(c1cccc(F)c1)c1nc(-c2csc3ccccc23)cs1 (centres undefined)	.	.	2	-7	2	.	.
COC(=O)c1cc2c(c3c4cc(OC)ccc4n(S(=O)(=O)c4cccc(C)c4)c13)C(=O)N(Cc1ccc(N(C)C)cc1)C2	.	.	-2	-6	.	.	.
COCCN=C1N[C@@H](c2ccc(Br)cc2)C(C(=O)OC)=C(C)N1Cc1ccccc1	-4	49*	10	4	1	65*	41*
COc1ccc(CC(C)NCC(O)c2ccc(O)c(NC=O)c2)cc1 (centres undefined)	-1	.	3	-7	0	.	.
